SR-BI uptake up: activators of SR-BI mediated HDL lipid uptake; activation, % at 12.5 µM; AID 504775; CHO ldlA[mSR-BI] cells, DiI-HDL uptake fluorescence, 3 h; 100 = double the neutral-control signal; 0.096% of 320,000 active;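 active means mean replicate activation of at least 60% and every replicate at or above 60%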;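 further: 0% = median plate neutral-control signal and 100% = twice that signal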
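Test system: SR-BI-overexpressing, LDLR-lacking CHO cells; Medium: Ham's F12 with 0.5% BSA, HEPES 25 mM, pH 7.4; Schedule: 3 h, 37 °C; Technique: bottom-read fluorescence, 550/595 nm.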
Lipid droplet: modulators of hepatic lipid droplet formation. AML12 mouse hepatocytes, oleate lipid droplets, BODIPY imaging. inhibition, % at 6.5 µM. 0.4% of 240,000 active. AID 1656;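 active means lipid droplet intensity inhibited by at least 50%, with more than 500 cells counted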
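material = mouse AML12 hepatocyte cell line, fixed after treatment | also added = 100 µM oleic acid challenge | doses = compound at 6.5 µM only | schedule = overnight exposure | technique = Image-based BODIPY and DAPI two-channel analysis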
AHR activator: activators of human aryl hydrocarbon receptor; P35869; AHR-responsive luciferase reporter cells, luminescence; activation, % at 5 µM; 2.5% of 320,000 active; AID 2796; in the data active means activation above about 47%;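 further: 0% = vehicle wells and 100% = reference agonist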
Target sequence (P35869 whole entry, looked up): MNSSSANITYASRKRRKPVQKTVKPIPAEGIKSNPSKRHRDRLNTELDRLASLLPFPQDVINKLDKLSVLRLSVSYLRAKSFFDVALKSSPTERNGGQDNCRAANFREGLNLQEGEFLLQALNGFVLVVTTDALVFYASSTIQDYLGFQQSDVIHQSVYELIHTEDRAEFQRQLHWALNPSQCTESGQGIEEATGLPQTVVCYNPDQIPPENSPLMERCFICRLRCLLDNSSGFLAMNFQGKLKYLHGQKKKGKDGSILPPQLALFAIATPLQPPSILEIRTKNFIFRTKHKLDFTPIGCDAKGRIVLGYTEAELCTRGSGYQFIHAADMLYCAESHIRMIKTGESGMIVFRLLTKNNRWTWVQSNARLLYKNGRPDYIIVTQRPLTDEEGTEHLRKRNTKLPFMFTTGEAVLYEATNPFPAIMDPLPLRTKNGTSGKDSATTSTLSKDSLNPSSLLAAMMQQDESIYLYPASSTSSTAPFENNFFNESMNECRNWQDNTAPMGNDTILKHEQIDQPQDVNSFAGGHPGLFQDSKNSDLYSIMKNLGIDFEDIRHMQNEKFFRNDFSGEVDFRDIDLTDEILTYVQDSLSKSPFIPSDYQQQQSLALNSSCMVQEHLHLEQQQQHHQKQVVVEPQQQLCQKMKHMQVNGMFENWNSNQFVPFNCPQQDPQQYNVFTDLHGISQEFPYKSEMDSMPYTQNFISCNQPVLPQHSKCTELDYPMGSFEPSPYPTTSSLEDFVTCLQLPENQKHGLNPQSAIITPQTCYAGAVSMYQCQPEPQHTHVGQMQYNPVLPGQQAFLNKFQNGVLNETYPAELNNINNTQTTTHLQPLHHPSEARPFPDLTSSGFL
SMARCA2 activ: SMARCA2 function activation, primary screen; MG213 cells, MMTV-luciferase reporter, dexamethasone, overnight; activation, % at 9.1 µM; 1% of 370,000 active; in the data active means activation above about 7.8%;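 further: 0% = vehicle wells and 100% = reference activator wells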
SR-BI DiI inh: blocks mouse SR-BI lipid uptake from DiI-HDL. Q61009. ldlA[mSR-BI] CHO cells, DiI-HDL uptake fluorescence, 3 h. AID 488896. 0.96% of 320,000 active. inhibition, % at 12.5 µM;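 active means mean replicate inhibition of at least 70% and a set share of replicates each scoring 70 or more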;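 further: 0% = median of neutral control wells and 100% = median of positive control wells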
Yeast superoxide: caloric restriction mimetics inhibiting age-related superoxide in yeast. S. cerevisiae aged cells, superoxide DHE fluorescence; active compounds read low. superoxide response (% of plate mean), % at 10 µM. 0.18% of 330,000 active;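 active means superoxide response under a set limit, about three screen SD below normal, cut at about 65% in these data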;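 further: yeast aged for seven days with compound at 30 °C before DHE staining; 100% = average MFI of all compound-treated wells on the plate with controls excluded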
SMARCA2 act conf: SMARCA2 activation, confirmation screen. MG213 cells, MMTV-luciferase with dexamethasone, luminescence, overnight; MG213 cells expressing E1A, Rb sequestered; DMSO wells 0%, reference activator 100%. shares compounds with SMARCA2 activ. 30% of 3,500 active. activation, % at 9.1 µM;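 active means activation above its plate's cutoff, the mean activation of tested wells plus 3 SD, cut at about 7.9% in these data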
VP16 Luc act: GAL4-VP16 reporter activation counter-screen. 41% of 3,500 active. AID 686939. shares compounds with SMARCA2 activ. HEK293 GAL4-VP16 pG5luc reporter, luciferase luminescence; scaled: DMSO wells 0%, SAHA wells 100%. activation, % at 9.1 µM;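 active means activation above the solvent-only control well mean plus 3 SD, averaged across control plates, cut at about 5.2% in these data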
The depositor's hits bear a star; x = not tested or not shown. Shown are actives, neighbours in structure and some others; about 4.3% of the full set was active somewhere.

SMILES | SR-BI uptake up | Lipid droplet | AHR activator | SMARCA2 activ | SR-BI DiI inh | Yeast superoxide | SMARCA2 act conf | VP16 Luc act
CCc1ccc(NC(=O)CNC(=O)Cn2ccc3ccccc3c2=O)cc1 | 6.7 | -3.2 | -0.5 | 9.1* | -6.7 | 91.6 | -0.1 | 1.7
O=C(c1ccccc1)c1nnc(-c2ccccc2F)o1 | 39.9 | 3.6 | 0.6 | 11.1* | -39.9 | 93.0 | 7.6 | 1.4
COc1nc(=O)n(C2C=CC(=O)O2)cc1F (stereo unspecified) | x | x | x | 15.5* | x | x | 23.4* | 5.7*
N/C(Cc1cccs1)=N\OC(=O)COc1ccccc1Cl | 25.6 | -2.6 | -4.8 | 8.4* | -25.6 | 95.1 | 4.0 | 6.8*
Cc1ccc(-c2nc3ncccn3c2NC(=O)Nc2ccc(F)cc2)cc1 | x | x | x | 5.1 | x | x | x | x
CCOC(=O)[C@]12CCCC=C1N(Cc1ccco1)C(=O)[C@H](CC(=O)NCCc1ccccc1OC)C2 | x | x | x | 8.3* | x | x | 0.3 | -0.3
OC(c1ccccc1)(c1ccccc1)C1CCN(CCCNc2cccc(OC(F)(F)F)c2)CC1 | x | x | x | -9.3 | x | x | x | x
C[C@H](O)[C@@H]1CN2CCc3ccc(N4CCOCC4)cc3[C@@H]2C[C@@H]1N(C)C(=O)c1cccc(Cl)c1 | x | x | x | -2.8 | x | x | x | x
C[C@@H]1CN(c2ccc(N3CCN(C(=O)OC(C)(C)C)C[C@H]3C)cc2C#N)CCN1Cc1ccccc1 | x | x | x | -2.1 | x | x | x | x
CCOC(=O)Cn1cnc(-c2ccc([N+](=O)[O-])cc2)c1 | 5.5 | -4.3 | 1.3 | 8.8* | -5.5 | 90.6 | 7.6 | 5.8*
O=C(NC1CCCCN(Cc2ccc(Cl)cc2)C1=O)C1C2CC3CC(C2)CC1C3 (stereo unspecified) | x | x | x | -2.3 | x | x | x | x
COc1cc2sc3cc(NCC[C@@H]4CCCN4C)ccc3c(=O)c2cc1OC | -62.9 | x | 8.3 | 6.9 | 62.9 | 97.2 | x | x
CN1CCc2c(C#N)c(N3CCOCC3)nc(NCC3CCCO3)c2C1 (stereo unspecified) | x | 8.6 | -3.4 | 12.4* | x | 112.6 | -3.3 | -0.4
Cn1c(-c2nnn(-c3ccc(F)cc3)n2)cc2ccccc21 | x | -20.1 | 68.7* | 8.8* | x | 101.9 | 5.6 | 8.4*
CC(C)(C)C(=O)Nc1cc2nn(-c3ccccc3)nc2cc1Cl | -16.8 | 16.4 | x | -8.4 | 16.8 | x | x | x
O=c1c(=NNc2ccccc2Cl)c(=O)c2ccccc12 | 13.8 | x | x | 8.4* | -13.8 | x | 0.3 | 4.7
COc1ccc(NC(=O)CSc2nnc(-c3ccccn3)n2N)cc1 | 6.6 | x | 8.7 | -1.0 | -6.6 | 99.2 | x | x

Compound activity from PubChem.
